Experimental data taken from ChEMBL document CHEMBL5653622 (Oncotarget, 2016).
Activity calls are given as the source filed them. The rule behind the calls is not given here.

Key:
[1] = target: MAP kinase-interacting serine/threonine-protein kinase 1 (Homo sapiens) (UniProt Q9BUB5); assay: Inhibition of human MNK1 assessed as remaining activity at 10 uM in presence of ATP by radiometric kinase assay relative to control
[2] = target: Rho-associated protein kinase 2 (Homo sapiens) (UniProt O75116); assay: Inhibition of human ROCK2 assessed as remaining activity at 10 uM in presence of ATP by radiometric kinase assay relative to control
[3] = target: Serine/threonine-protein kinase PAK 4 (Homo sapiens) (UniProt O96013); assay: Inhibition of human PAK4 assessed as remaining activity at 10 uM in presence of ATP by radiometric kinase assay relative to control
[4] = target: Maternal embryonic leucine zipper kinase (Homo sapiens) (UniProt Q14680); assay: Inhibition of human MELK assessed as remaining activity at 10 uM in presence of ATP by radiometric kinase assay relative to control
[5] = target: Serine/threonine-protein kinase pim-1 (Homo sapiens) (UniProt P11309); assay: Inhibition of human PIM1 assessed as remaining activity at 10 uM in presence of ATP by radiometric kinase assay relative to control
[6] = Toxicity in Emu-Myc driven transgenic mouse transplant model of B-cell lymphoma assessed as reduction in weight of the brachial/axillary lymph nodes at 150 mg/kg, po administered for 9 days; type: organism-based; settings: in vivo, 216 h, time 9 day
[7] = target: Serine/threonine-protein kinase D1 (Homo sapiens, UniProt Q15139); assay: Inhibition of PRKD1 (unknown origin) by 33P radiometric kinase assay
[8] = Tmax in BALB/C mouse plasma at 10 mg/kg, iv by LC/MS-MS analysis; type: ADME, organism-based
[9] = Toxicity in Emu-Myc driven transgenic mouse transplant model of B-cell lymphoma assessed as reduction in weight of thymus at 150 mg/kg, po administered for 9 days; type: organism-based; settings: in vivo, 216 h, time 9 day
[10] = target: Tyrosine-protein kinase BTK (Homo sapiens) (UniProt Q06187); assay: Inhibition of human BTK assessed as remaining activity at 10 uM in presence of ATP by radiometric kinase assay relative to control
Mus musculus = assay: In vivo inhibition of total CHK1 in CRTac:Ncr-Fox1 athymic mouse xenografted with human Calu-6 cells at 150 mg/kg, po in presence of gemcitabine and carboplatin by ELISA analysis; type: functional, organism-based
[11] = target: Serine/threonine-protein kinase 16 (Homo sapiens) (UniProt O75716); assay: Inhibition of human MPSK1 assessed as remaining activity at 10 uM in presence of ATP by radiometric kinase assay relative to control
[12] = target: Homeodomain-interacting protein kinase 3 (Homo sapiens) (UniProt Q9H422); assay: Inhibition of human HIPK3 assessed as remaining activity at 10 uM in presence of ATP by radiometric kinase assay relative to control
HT-29 = assay: Induction of cell cycle arrest in etoposide induced human HT-29 cells assessed as increase in accumulation of cells at S phase at 1 to 5 uM incubated for 24 hrs by BrdU and PI staining based flow cytometry analysis; type: functional; settings: dose 1-5 µM
How it was run: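 HT29 cells exposed for 24h, stained with bromodeoxyuridine and propidium iodide, and cell-cycle distribution measured by flow cytometry.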

[13] = target: Serine/threonine-protein kinase 33 (Homo sapiens) (UniProt Q9BYT3); assay: Inhibition of human STK33 assessed as remaining activity at 10 uM in presence of ATP by radiometric kinase assay relative to control
[14] = target: Myosin light chain kinase, smooth muscle (Homo sapiens) (UniProt Q15746); assay: Inhibition of human SmMLCK assessed as remaining activity at 10 uM in presence of ATP by radiometric kinase assay relative to control
[15] = target: Eukaryotic elongation factor 2 kinase (Homo sapiens) (UniProt O00418); assay: Inhibition of human EF2K assessed as remaining activity at 10 uM in presence of ATP by radiometric kinase assay relative to control
[16] = target: Dual specificity tyrosine-phosphorylation-regulated kinase 3 (Homo sapiens) (UniProt O43781); assay: Inhibition of human DYRK3 assessed as remaining activity at 10 uM in presence of ATP by radiometric kinase assay relative to control
SW-620 = assay: Induction of apoptosis in human SW620 cells assessed as increased in cleaved PARP in presence of SN38 by Western blotting analysis; type: functional, cell-based
[17] = target: Tyrosine-protein kinase ABL1 (Homo sapiens) (UniProt P00519); assay: Inhibition of human ABL assessed as remaining activity at 10 uM in presence of ATP by radiometric kinase assay relative to control
[18] = target: Mitogen-activated protein kinase 15 (Homo sapiens, UniProt Q8TD08); assay: Inhibition of human ERK8 in presence of ATP by radiometric kinase assay
[19] = Inhibition of human CDK2/Cyclin A by FRET based Z-LYTE kinase assay
[20] = target: MAP/microtubule affinity-regulating kinase 4 (Homo sapiens) (UniProt Q96L34); assay: Inhibition of human MARK4 assessed as remaining activity at 10 uM in presence of ATP by radiometric kinase assay relative to control
[21] = target: RAC-alpha serine/threonine-protein kinase (Homo sapiens) (UniProt P31749); assay: Inhibition of human PKBa assessed as remaining activity at 10 uM in presence of ATP by radiometric kinase assay relative to control
[22] = target: Calcium/calmodulin-dependent protein kinase type 1 (Homo sapiens) (UniProt Q14012); assay: Inhibition of human CAMK1 assessed as remaining activity at 10 uM in presence of ATP by radiometric kinase assay relative to control
[23] = target: Casein kinase I (Homo sapiens) (UniProt Q9HCP0+P78368+P48730+P49674+P48729); assay: Inhibition of human CK1 assessed as remaining activity at 10 uM in presence of ATP by radiometric kinase assay relative to control; type: protein assay
[24] = target: Tau-tubulin kinase 1 (Homo sapiens) (UniProt Q5TCY1); assay: Inhibition of human TTBK1 assessed as remaining activity at 10 uM in presence of ATP by radiometric kinase assay relative to control
[25] = target: Serine/threonine-protein kinase pim-2 (Homo sapiens) (UniProt Q9P1W9); assay: Inhibition of human PIM2 assessed as remaining activity at 10 uM in presence of ATP by radiometric kinase assay relative to control
[26] = target: NUAK family SNF1-like kinase 1 (Homo sapiens) (UniProt O60285); assay: Inhibition of human NUAK1 at 10 uM in presence of ATP by radiometric kinase assay relative to control
[27] = target: Interleukin-1 receptor-associated kinase 4 (Homo sapiens) (UniProt Q9NWZ3); assay: Inhibition of human IRAK4 assessed as remaining activity at 10 uM in presence of ATP by radiometric kinase assay relative to control
Sequence of Interleukin-1 receptor-associated kinase 4 (Homo sapiens) (Q9NWZ3 whole entry): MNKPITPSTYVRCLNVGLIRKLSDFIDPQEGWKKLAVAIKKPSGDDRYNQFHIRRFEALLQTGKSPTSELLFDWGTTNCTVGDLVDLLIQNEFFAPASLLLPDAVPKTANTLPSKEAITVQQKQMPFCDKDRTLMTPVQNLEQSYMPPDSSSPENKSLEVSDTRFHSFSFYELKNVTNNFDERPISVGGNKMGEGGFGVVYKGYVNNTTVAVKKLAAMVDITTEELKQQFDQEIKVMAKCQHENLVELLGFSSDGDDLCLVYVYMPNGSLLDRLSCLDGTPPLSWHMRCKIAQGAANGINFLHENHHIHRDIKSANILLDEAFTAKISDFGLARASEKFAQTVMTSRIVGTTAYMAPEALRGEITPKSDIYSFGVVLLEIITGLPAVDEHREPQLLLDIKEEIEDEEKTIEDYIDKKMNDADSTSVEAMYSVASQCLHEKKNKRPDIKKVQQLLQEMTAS

Sequence of NUAK family SNF1-like kinase 1 (Homo sapiens) (O60285 whole entry): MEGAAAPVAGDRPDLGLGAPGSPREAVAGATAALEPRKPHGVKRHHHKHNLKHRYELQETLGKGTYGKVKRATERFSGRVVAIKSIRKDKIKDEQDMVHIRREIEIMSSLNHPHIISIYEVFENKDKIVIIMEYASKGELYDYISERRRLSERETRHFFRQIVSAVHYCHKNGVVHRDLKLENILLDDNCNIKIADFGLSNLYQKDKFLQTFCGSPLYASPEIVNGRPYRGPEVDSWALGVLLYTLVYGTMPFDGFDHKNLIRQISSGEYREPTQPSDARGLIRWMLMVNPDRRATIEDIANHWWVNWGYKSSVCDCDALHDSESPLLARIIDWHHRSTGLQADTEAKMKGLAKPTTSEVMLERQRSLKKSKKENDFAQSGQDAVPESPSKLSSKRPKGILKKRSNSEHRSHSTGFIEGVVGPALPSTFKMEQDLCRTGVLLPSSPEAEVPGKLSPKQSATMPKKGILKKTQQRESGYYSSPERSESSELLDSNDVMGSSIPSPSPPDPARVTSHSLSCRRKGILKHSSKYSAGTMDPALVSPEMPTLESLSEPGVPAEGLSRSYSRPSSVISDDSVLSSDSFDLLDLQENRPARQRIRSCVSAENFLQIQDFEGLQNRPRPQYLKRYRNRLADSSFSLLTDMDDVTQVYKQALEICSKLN
Sequence of Tyrosine-protein kinase BTK (Homo sapiens) (Q06187 whole entry): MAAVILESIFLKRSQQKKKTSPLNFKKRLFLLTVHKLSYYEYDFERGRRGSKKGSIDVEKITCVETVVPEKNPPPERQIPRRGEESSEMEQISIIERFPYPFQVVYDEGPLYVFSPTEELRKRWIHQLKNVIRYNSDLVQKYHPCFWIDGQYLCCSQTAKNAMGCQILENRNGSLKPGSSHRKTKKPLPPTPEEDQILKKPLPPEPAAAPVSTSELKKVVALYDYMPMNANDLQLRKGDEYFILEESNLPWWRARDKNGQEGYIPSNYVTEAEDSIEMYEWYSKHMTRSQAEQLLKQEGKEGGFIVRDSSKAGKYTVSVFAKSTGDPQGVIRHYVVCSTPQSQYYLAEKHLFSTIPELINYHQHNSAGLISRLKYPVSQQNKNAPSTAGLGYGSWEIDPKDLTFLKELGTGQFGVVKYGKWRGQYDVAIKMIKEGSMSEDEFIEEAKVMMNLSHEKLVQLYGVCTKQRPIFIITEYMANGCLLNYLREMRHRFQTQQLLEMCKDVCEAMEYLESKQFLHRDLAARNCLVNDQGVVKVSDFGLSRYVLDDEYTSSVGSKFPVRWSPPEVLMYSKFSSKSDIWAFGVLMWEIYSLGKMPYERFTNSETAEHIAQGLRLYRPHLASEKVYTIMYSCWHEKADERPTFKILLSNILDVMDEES
Sequence of MAP/microtubule affinity-regulating kinase 4 (Homo sapiens) (Q96L34 whole entry): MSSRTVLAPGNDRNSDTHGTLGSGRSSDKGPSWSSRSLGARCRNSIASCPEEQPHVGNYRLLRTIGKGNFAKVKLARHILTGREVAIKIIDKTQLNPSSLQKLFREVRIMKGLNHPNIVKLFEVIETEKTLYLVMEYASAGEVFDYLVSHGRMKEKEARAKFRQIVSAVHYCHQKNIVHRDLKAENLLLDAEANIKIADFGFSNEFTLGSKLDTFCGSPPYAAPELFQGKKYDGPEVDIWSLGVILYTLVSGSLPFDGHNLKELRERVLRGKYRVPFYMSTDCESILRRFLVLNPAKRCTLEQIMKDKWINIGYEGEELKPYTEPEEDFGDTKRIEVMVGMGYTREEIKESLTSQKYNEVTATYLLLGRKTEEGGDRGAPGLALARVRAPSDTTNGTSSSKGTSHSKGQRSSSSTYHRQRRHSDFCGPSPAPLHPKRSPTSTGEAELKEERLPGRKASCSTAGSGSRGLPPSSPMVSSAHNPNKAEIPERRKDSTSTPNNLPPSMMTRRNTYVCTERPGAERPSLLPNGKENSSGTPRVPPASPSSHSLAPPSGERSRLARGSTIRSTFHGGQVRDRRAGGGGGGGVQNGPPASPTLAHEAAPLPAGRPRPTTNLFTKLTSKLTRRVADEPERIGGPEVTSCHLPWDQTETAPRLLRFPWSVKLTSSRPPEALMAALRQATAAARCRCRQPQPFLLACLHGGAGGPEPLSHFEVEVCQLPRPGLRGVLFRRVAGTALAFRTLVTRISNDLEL
Sequence of Tyrosine-protein kinase ABL1 (Homo sapiens) (P00519 whole entry): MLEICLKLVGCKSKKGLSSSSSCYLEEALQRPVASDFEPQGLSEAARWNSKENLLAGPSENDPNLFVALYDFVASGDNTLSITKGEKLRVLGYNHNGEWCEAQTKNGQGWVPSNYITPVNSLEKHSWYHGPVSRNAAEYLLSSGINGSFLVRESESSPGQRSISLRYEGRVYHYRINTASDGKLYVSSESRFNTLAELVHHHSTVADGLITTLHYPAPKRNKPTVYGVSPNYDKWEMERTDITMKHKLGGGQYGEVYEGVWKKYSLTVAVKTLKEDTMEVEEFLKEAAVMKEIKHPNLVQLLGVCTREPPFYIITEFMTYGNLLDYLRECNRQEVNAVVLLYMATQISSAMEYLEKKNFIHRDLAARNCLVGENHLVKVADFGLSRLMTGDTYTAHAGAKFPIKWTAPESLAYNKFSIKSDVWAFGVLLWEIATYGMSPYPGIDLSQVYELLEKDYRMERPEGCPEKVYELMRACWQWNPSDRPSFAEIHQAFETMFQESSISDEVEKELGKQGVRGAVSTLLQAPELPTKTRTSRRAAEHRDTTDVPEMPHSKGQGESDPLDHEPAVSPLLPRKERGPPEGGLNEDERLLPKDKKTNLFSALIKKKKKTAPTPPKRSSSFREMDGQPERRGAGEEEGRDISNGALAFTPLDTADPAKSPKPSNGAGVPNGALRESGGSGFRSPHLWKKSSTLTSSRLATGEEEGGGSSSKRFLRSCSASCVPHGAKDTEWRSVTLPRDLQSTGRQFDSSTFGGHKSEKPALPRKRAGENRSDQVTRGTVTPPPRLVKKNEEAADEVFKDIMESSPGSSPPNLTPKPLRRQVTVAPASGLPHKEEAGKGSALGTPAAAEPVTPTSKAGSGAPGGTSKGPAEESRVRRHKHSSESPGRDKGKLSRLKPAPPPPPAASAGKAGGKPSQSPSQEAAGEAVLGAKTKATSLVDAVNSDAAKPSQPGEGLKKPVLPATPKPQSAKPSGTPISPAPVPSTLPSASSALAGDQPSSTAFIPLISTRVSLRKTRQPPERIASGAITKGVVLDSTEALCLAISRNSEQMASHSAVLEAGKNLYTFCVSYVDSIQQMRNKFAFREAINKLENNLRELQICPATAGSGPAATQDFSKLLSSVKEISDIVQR
Sequence of RAC-alpha serine/threonine-protein kinase (Homo sapiens) (P31749 whole entry): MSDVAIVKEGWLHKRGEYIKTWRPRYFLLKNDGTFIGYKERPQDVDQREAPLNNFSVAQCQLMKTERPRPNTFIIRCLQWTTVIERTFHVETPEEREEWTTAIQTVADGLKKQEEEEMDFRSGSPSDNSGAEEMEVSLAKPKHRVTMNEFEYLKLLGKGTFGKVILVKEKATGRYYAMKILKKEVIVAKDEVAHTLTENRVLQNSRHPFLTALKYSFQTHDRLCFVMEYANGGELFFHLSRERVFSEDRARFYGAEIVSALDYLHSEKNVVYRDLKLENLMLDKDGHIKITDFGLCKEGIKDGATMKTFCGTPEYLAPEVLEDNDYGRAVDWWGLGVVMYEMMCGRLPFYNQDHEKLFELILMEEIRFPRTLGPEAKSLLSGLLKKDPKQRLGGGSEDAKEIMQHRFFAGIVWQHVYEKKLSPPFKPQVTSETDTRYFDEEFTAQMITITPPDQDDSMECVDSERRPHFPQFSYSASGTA
Sequence of MAP kinase-interacting serine/threonine-protein kinase 1 (Homo sapiens) (Q9BUB5 whole entry, looked up): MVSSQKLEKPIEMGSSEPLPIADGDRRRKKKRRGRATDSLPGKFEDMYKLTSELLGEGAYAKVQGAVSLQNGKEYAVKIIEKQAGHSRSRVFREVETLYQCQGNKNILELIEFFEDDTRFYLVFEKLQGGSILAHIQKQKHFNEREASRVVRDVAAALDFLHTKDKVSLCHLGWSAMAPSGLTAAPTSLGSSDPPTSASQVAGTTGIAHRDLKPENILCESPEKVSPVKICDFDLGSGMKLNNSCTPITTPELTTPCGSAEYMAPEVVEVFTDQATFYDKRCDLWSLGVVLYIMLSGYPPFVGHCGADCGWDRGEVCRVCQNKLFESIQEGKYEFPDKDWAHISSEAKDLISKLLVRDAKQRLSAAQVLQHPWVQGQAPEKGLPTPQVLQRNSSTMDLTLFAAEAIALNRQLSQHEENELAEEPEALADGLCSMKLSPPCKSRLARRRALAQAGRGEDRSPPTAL
Sequence of Serine/threonine-protein kinase pim-1 (Homo sapiens) (P11309 whole entry, looked up): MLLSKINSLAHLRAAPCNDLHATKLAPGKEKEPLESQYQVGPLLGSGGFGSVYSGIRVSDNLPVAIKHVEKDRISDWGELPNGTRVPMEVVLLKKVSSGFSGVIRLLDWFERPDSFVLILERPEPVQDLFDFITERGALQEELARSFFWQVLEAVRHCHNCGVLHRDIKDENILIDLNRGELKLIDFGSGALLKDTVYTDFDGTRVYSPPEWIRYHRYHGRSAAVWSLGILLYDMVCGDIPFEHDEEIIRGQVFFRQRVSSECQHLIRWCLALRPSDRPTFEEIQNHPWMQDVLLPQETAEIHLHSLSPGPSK

- Activity [1]: 62%
- Activity [2]: 95%
- Activity [3]: 49%
- Activity [4]: 37%
- Activity [5]: 56%
- IC50 [7]: 298 nM
- Tmax [8]: 4.98 min
- Activity [10]: 72%
- Activity [11]: 122%
- Activity [12]: 124%
- Activity [13]: 39%
- Activity [14]: 84%
- Activity [15]: 98%
- Activity [16]: 24%
- Activity [17]: 93%
- IC50 [19]: 3850 nM
- Activity [20]: 39%
- Activity [21]: 93%
- Activity [22]: 69%
- Activity [23]: 85%
- Activity [24]: 82%
- Activity [25]: 88%
- inhibition [26]: 94%
- Activity [27]: 73%
Compound: N#Cc1cnc(Nc2cc(NC[C@H]3CNCCO3)c(C(F)(F)F)cn2)cn1 [SRA-737]
- Activity [6]: Toxic
- Activity [9]: Toxic
- inhibition (Mus musculus): Active
- Activity (HT-29): Active
- Activity (SW-620): Active
- IC50 [18]: 130 nM
